# PubChem BioAssay AID504325 (Broad Institute, 2011)
# Inconclusive results are not listed. Calls of active or inactive are those of the source.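 The calls were made as follows: active = every replicate test active, with falling signal and half-maximal potency at or below ten times the top dose; inconclusive = replicate tests give conflicting calls; inactive = all tests inactive, or signal shifts the wrong way.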
# Test system: HMLE_sh_eGFP viability, CellTiter-Glo luminescence, 72 h
# Test: cytotoxicity in HMLE_sh_eGFP control cells, dose response, counter-screen for breast cancer stem cell project, cell-based, dry powder, set 2 (AID 504325)
# Settings: not given
# How it was run: (§1)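 Assay system: HMLE_sh_eGFP control breast epithelial cell line / Medium: serum-free culture medium / Schedule: ~72 h compound exposure, 37 °C / Detection: luminescent ATP detection, CellTiter-Glo diluted 1:3 in PBS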
row,Compound,AC50 [µM]
1,Cc1ccc(/C=N/NC(=O)COc2ccc(Cl)cc2Cl)[nH]1,16.9
2,CC(C)c1ccc(/C=C/C(=O)NC2=NCCS2)cc1,8.92
3,CC(C)c1ccc(/C=C/C(=O)Nc2ccccc2)cc1,3.28
4,Cc1csc(NC(=O)/C=C/c2ccc(C(C)C)cc2)n1,2.83
5,Cn1cncc1/C=N/NC(=O)COc1ccc(Cl)cc1Cl,18.9
6,Cc1csc(NC(=O)c2ccc(COc3ccccc3)o2)n1,13.3
7,O=C(COc1c(Cl)cc(Cl)cc1Cl)N/N=C/c1ccc[nH]1,27.6
8,CC(C)(C)c1ccc2c(c1)OC(C(=O)N/N=C/c1ccc[nH]1)CO2 (configuration not stated),15

# Test system: not listed separately
# Test: as above
# Settings: HMLE_sh_eGFP viability, CellTiter-Glo luminescence, 72 h; at 30 µM (top of the series)
# How it was run: as §1
row,Compound,"activity change, negative = cytotoxic"
1,O=C(COc1ccc(Cl)cc1Cl)N/N=C/c1ccc[nH]1,-54.1% (inactive)
2,NNC(=O)COc1ccc(Cl)cc1Cl,-3.9% (inactive)
3,O=C(/C=C/c1cc(Cl)ccc1Cl)NC1=NCCS1,3.58% (inactive)
4,O=C(/C=C/c1ccc(F)cc1)NC1=NCCS1,-0.331% (inactive)
5,O=C(NC1=NCCS1)c1ccc(COc2ccccc2)o1,12.9% (inactive)
6,COc1cc(/C=C/C(=O)NC2=NCCS2)cc(OC)c1OC,0.088% (inactive)
7,O=C(COc1ccccc1F)N/N=C/c1ccc[nH]1,1.58% (inactive)
8,O=C(COc1ccc(Cl)cc1Cl)N/N=C/c1cnc[nH]1,-6.28% (inactive)
9,O=C(/C=C/c1ccccc1)NC1=NCCS1,-4.89% (inactive)
10,O=C(C#Cc1ccccc1)NC1=NCCS1,9.83% (inactive)
11,O=C(COc1ccc(Cl)cc1Cl)N/N=C/c1ccco1,5.52% (inactive)
12,O=C(N/N=C/c1ccc[nH]1)c1cc2ccccc2o1,13.1% (inactive)
13,CC(C)c1ccc(/C=C/C(=O)O)cc1,16.2% (inactive)
14,CC(=O)Oc1ccccc1/C=C/C(=O)NC1=NCCS1,0.09% (inactive)
15,O=C(COc1ccc(Cl)cc1)N/N=C/c1ccc[nH]1,10.5% (inactive)
16,Cc1ccccc1OCC(=O)N/N=C/c1ccc[nH]1,5.25% (inactive)
17,CC(Oc1ccc(F)cc1Cl)C(=O)N/N=C/c1ccc[nH]1 (configuration not stated),16.8% (inactive)

row,Compound,"activity change, negative = cytotoxic"
1,Cn1c(C(=O)NC2=NCCS2)cc2ccccc21,6.92% (inactive)
2,COc1ccc(/C=C/C(=O)NC2=NCCS2)c(OC)c1OC,-0.513% (inactive)
3,O=Cc1ccc[nH]1,7.66% (inactive)
4,CCNC(=O)/C=C/c1ccc(C(C)C)cc1,7.1% (inactive)
5,COc1ccc(OC)c(/C=C/C(=O)NC2=NCCS2)c1,2.36% (inactive)
6,CC(C)(C)c1ccc2c(c1)OC(C(=O)NN)CO2 (configuration not stated),15.8% (inactive)
7,O=C(N/N=C/c1ccc[nH]1)C1Cc2ccccc2O1 (configuration not stated),-1.79% (inactive)
8,O=C(O)c1ccc(COc2ccccc2)o1,1.43% (inactive)
9,Cc1ccccc1NCC(=O)N/N=C/c1ccc[nH]1,7.91% (inactive)
10,Cc1ccccc1/C=C/C(=O)NC1=NCCS1,6.57% (inactive)
11,COc1ccc(/C=C/C(=O)NC2=NCCS2)c(OC)c1,3.11% (inactive)
12,O=C(CCc1ccccc1)NC1=NCCS1,4.67% (inactive)
13,COc1ccc(CCC(=O)N/N=C/c2ccc[nH]2)cc1,-0.101% (inactive)
14,CC(=O)Oc1ccc(/C=C/C(=O)NC2=NCCS2)cc1,-11.6% (inactive)
15,O=C(COc1ccc(Cl)cc1Cl)N/N=C/c1cccs1,13.7% (inactive)
16,COc1ccc(/C=C/C(=O)NC2=NCCS2)cc1OC,-1.05% (inactive)
17,N#Cc1ccccc1OCC(=O)N/N=C/c1ccc[nH]1,-7.45% (inactive)
